Measurements from ChEMBL document CHEMBL5247575 (J Med Chem, 2018).

The molecules below were run on Acinetobacter baumannii (assay: Synergistic antibacterial activity against Acinetobacter baumannii PR363 producing OXA-23 assessed as cefepime MIC at 8 ug/ml by broth microdilution method). Conditions: dose 8 µg/ml.
Type: functional

Row | Structure (SMILES) | MIC
1 | O=C(NNC(=O)[C@@H]1CC[C@@H]2CN1C(=O)N2OS(=O)(=O)O)[C@@H]1CCCNC1 [ZIDEBACTAM] | 8 µg/mL

These molecules were tested on Klebsiella pneumoniae (assay: Synergistic antibacterial activity against Klebsiella pneumoniae 901/1860 producing KPC-3 assessed as cefepime MIC at 8 ug/ml by broth microdilution method). Conditions: dose 8 µg/ml.
Type: functional

Row | Structure (SMILES) | MIC
2 | O=C(NNC(=O)[C@@H]1CC[C@@H]2CN1C(=O)N2OS(=O)(=O)O)[C@@H]1CCCNC1 [ZIDEBACTAM] | ≤ 0.12 µg/mL

What follows are molecules tested on Bacteria (assay: Inhibition of bacteria PDC-3 assessed as half life using nitrocefin as substrate). Conditions: not given.

Row | Structure (SMILES) | T1/2
3 | O=C(NNC(=O)[C@@H]1CC[C@@H]2CN1C(=O)N2OS(=O)(=O)O)[C@@H]1CCCNC1 [ZIDEBACTAM] | 3.3 min

These molecules were tested on Klebsiella pneumoniae (assay: Synergistic antibacterial activity against Klebsiella pneumoniae 1354/2241 producing KPC-3 assessed as cefepime MIC at 8 ug/ml by broth microdilution method). Conditions: dose 8 µg/ml.
Type: functional
In short: (§1)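 Broth microdilution per CLSI guidelines, using custom frozen panels. […] Each partner drug was also tested alone. MICs were run in triplicate and the modal value is reported.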

Row | Structure (SMILES) | MIC
4 | O=C(NNC(=O)[C@@H]1CC[C@@H]2CN1C(=O)N2OS(=O)(=O)O)[C@@H]1CCCNC1 [ZIDEBACTAM] | ≤ 0.12 µg/mL

Each molecule was assayed on Acinetobacter baumannii (assay: Synergistic antibacterial activity against Acinetobacter baumannii PR408 producing OXA-24/40 assessed as meropenem MIC at 4 ug/ml by broth microdilution method). Conditions: dose 4 µg/ml.
Type: functional

Row | Structure (SMILES) | MIC
5 | O=C(NNC(=O)[C@@H]1CC[C@@H]2CN1C(=O)N2OS(=O)(=O)O)[C@@H]1CCCNC1 [ZIDEBACTAM] | > 16 µg/mL

The molecules below were run on Klebsiella pneumoniae (assay: Synergistic antibacterial activity against Klebsiella pneumoniae 935/1884 producing KPC-3 assessed as cefepime MIC at 4 ug/ml by broth microdilution method). Conditions: dose 4 µg/ml.
Type: functional

Row | Structure (SMILES) | MIC
6 | O=C(NNC(=O)[C@@H]1CC[C@@H]2CN1C(=O)N2OS(=O)(=O)O)[C@@H]1CCCNC1 [ZIDEBACTAM] | ≤ 0.12 µg/mL

The molecules below were run on Acinetobacter baumannii (assay: Synergistic antibacterial activity against ADC deleted Acinetobacter baumannii assessed as meropenem MIC at 8 ug/ml by broth microdilution method). Conditions: dose 8 µg/ml.
Type: functional

Row | Structure (SMILES) | MIC
7 | O=C(NNC(=O)[C@@H]1CC[C@@H]2CN1C(=O)N2OS(=O)(=O)O)[C@@H]1CCCNC1 [ZIDEBACTAM] | ≤ 0.12 µg/mL

Each molecule was assayed on Acinetobacter baumannii (assay: Synergistic antibacterial activity against Acinetobacter baumannii PR359 producing OXA-23 assessed as meropenem MIC at 8 ug/ml by broth microdilution method). Conditions: dose 8 µg/ml.
Type: functional
In short: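 Broth microdilution per CLSI guidelines in frozen panels. Test compound held at fixed 8 mg/L while the partner β-lactam concentration was increased. Run in triplicate; modal MIC reported.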

Row | Structure (SMILES) | MIC
8 | O=C(NNC(=O)[C@@H]1CC[C@@H]2CN1C(=O)N2OS(=O)(=O)O)[C@@H]1CCCNC1 [ZIDEBACTAM] | > 16 µg/mL

The molecules below were run on Klebsiella pneumoniae (assay: Synergistic antibacterial activity against Klebsiella pneumoniae 1084/1957 producing KPC-3 assessed as meropenem MIC at 8 ug/ml by broth microdilution method). Conditions: dose 8 µg/ml.
Type: functional
In short: as §1

Row | Structure (SMILES) | MIC
9 | O=C(NNC(=O)[C@@H]1CC[C@@H]2CN1C(=O)N2OS(=O)(=O)O)[C@@H]1CCCNC1 [ZIDEBACTAM] | ≤ 0.12 µg/mL

Each molecule was assayed on Klebsiella pneumoniae (assay: Synergistic antibacterial activity against Klebsiella pneumoniae 972/1910 producing KPC-3 assessed as meropenem MIC at 4 ug/ml by broth microdilution method). Conditions: dose 4 µg/ml.
Type: functional

Row | Structure (SMILES) | MIC
10 | O=C(NNC(=O)[C@@H]1CC[C@@H]2CN1C(=O)N2OS(=O)(=O)O)[C@@H]1CCCNC1 [ZIDEBACTAM] | ≤ 0.12 µg/mL

Each molecule was assayed on Escherichia coli (assay: Synergistic antibacterial activity against Escherichia coli DH10B assessed as meropenem MIC at 8 ug/ml by broth microdilution method). Conditions: dose 8 µg/ml.
Type: functional

Row | Structure (SMILES) | MIC
11 | O=C(NNC(=O)[C@@H]1CC[C@@H]2CN1C(=O)N2OS(=O)(=O)O)[C@@H]1CCCNC1 [ZIDEBACTAM] | ≤ 0.12 µg/mL

The molecules below were run on Escherichia coli (assay: Synergistic antibacterial activity against Escherichia coli DH10B transfected with pBR322-catI-KPC-2 assessed as meropenem MIC at 4 ug/ml by broth microdilution method). Conditions: dose 4 µg/ml.
Type: functional
In short: as §1

Row | Structure (SMILES) | MIC
12 | O=C(NNC(=O)[C@@H]1CC[C@@H]2CN1C(=O)N2OS(=O)(=O)O)[C@@H]1CCCNC1 [ZIDEBACTAM] | ≤ 0.12 µg/mL

The molecules below were run on Escherichia coli (assay: Synergistic antibacterial activity against Escherichia coli DH10B transfected with pBC SK (-) PDC-3 assessed as cefepime MIC at 8 ug/ml by broth microdilution method). Conditions: dose 8 µg/ml.
Type: functional
In short: as §1

Row | Structure (SMILES) | MIC
13 | O=C(NNC(=O)[C@@H]1CC[C@@H]2CN1C(=O)N2OS(=O)(=O)O)[C@@H]1CCCNC1 [ZIDEBACTAM] | ≤ 0.12 µg/mL

What follows are molecules tested on Klebsiella pneumoniae (assay: Synergistic antibacterial activity against Klebsiella pneumoniae jefferson 1773 producing OXA-181 assessed as cefepime MIC at 4 ug/ml by broth microdilution method). Conditions: dose 4 µg/ml.
Type: functional

Row | Structure (SMILES) | MIC
14 | O=C(NNC(=O)[C@@H]1CC[C@@H]2CN1C(=O)N2OS(=O)(=O)O)[C@@H]1CCCNC1 [ZIDEBACTAM] | ≤ 0.12 µg/mL

These molecules were tested on Acinetobacter baumannii (assay: Synergistic antibacterial activity against Acinetobacter baumannii PR363 producing OXA-23 assessed as meropenem MIC at 4 ug/ml by broth microdilution method). Conditions: dose 4 µg/ml.
Type: functional

Row | Structure (SMILES) | MIC
15 | O=C(NNC(=O)[C@@H]1CC[C@@H]2CN1C(=O)N2OS(=O)(=O)O)[C@@H]1CCCNC1 [ZIDEBACTAM] | > 16 µg/mL

What follows are molecules tested on Klebsiella pneumoniae (assay: Synergistic antibacterial activity against Klebsiella pneumoniae NY BS producing OXA-232 assessed as cefepime MIC at 4 ug/ml by broth microdilution method). Conditions: dose 4 µg/ml.
Type: functional

Row | Structure (SMILES) | MIC
16 | O=C(NNC(=O)[C@@H]1CC[C@@H]2CN1C(=O)N2OS(=O)(=O)O)[C@@H]1CCCNC1 [ZIDEBACTAM] | ≤ 0.12 µg/mL

What follows are molecules tested on Escherichia coli (assay: Synergistic antibacterial activity against Escherichia coli DH10B transfected with pBC SK (-) KPC-3 assessed as cefepime MIC at 4 ug/ml by broth microdilution method). Conditions: dose 4 µg/ml.
Type: functional

Row | Structure (SMILES) | MIC
17 | O=C(NNC(=O)[C@@H]1CC[C@@H]2CN1C(=O)N2OS(=O)(=O)O)[C@@H]1CCCNC1 [ZIDEBACTAM] | ≤ 0.12 µg/mL

The molecules below were run on Klebsiella pneumoniae (assay: Synergistic antibacterial activity against Klebsiella pneumoniae 776/1742 producing KPC-2 assessed as cefepime MIC at 4 ug/ml by broth microdilution method). Conditions: dose 4 µg/ml.
Type: functional

Row | Structure (SMILES) | MIC
18 | O=C(NNC(=O)[C@@H]1CC[C@@H]2CN1C(=O)N2OS(=O)(=O)O)[C@@H]1CCCNC1 [ZIDEBACTAM] | ≤ 0.12 µg/mL

These molecules were tested on Acinetobacter baumannii (assay: Synergistic antibacterial activity against Acinetobacter baumannii PR448 producing OXA-23 assessed as meropenem MIC at 4 ug/ml by broth microdilution method). Conditions: dose 4 µg/ml.
Type: functional

Row | Structure (SMILES) | MIC
19 | O=C(NNC(=O)[C@@H]1CC[C@@H]2CN1C(=O)N2OS(=O)(=O)O)[C@@H]1CCCNC1 [ZIDEBACTAM] | > 16 µg/mL
